Experimental data: ChEMBL document CHEMBL2380290, “Neonicotinic analogues: selective antagonists for α4β2 nicotinic acetylcholine receptors” (Bioorg Med Chem, 2013)
Calls of active or inactive are those of the source. No cut-off for these calls is given here.

Columns and labels:
[1] = target: T1, Neuronal acetylcholine receptor subunit alpha-7 (Homo sapiens, UniProt P36544); test: Displacement of [125I]alpha-bungarotoxin from human alpha7 nAChR overexpressed in human SH-SY5Y cells after 120 mins by liquid scintillation spectrometric analysis; assay type: cell-based
T1 sequence (P36544 whole entry): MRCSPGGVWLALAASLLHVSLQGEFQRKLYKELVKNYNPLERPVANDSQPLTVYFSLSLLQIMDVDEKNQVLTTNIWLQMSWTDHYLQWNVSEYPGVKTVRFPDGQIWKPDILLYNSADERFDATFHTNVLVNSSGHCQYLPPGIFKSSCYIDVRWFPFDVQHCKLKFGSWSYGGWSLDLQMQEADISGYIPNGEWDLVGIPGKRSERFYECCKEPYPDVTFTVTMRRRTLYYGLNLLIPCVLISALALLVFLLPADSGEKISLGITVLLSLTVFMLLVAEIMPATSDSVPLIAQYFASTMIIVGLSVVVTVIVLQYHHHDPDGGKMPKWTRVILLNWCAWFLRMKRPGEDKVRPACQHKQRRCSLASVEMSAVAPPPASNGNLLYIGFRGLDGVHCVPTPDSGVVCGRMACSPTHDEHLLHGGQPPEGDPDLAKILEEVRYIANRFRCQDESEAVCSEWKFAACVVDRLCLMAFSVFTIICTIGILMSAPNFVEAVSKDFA

[2] = target: T2, Neuronal acetylcholine receptor; alpha4/beta2 (Homo sapiens, UniProt P17787+P43681); test: Displacement of [3H]cytisine from human alpha4beta2 nAChR overexpressed in human SHEP cells after 75 mins by liquid scintillation spectrometric analysis; assay type: cell-based
T2 sequence (P17787 whole entry): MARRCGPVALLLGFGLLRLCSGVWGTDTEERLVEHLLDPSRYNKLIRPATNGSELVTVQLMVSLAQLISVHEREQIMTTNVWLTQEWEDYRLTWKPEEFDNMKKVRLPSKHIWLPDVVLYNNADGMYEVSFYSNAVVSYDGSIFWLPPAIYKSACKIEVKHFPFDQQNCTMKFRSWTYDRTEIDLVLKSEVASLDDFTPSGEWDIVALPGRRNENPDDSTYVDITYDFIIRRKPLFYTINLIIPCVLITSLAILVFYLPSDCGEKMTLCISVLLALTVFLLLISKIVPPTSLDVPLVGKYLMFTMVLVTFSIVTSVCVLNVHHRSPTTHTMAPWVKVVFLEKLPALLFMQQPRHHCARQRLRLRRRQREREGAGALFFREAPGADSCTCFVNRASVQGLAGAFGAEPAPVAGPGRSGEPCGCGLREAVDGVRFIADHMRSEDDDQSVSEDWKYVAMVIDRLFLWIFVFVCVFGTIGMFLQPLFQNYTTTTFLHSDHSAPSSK
T2 sequence (P43681 whole entry): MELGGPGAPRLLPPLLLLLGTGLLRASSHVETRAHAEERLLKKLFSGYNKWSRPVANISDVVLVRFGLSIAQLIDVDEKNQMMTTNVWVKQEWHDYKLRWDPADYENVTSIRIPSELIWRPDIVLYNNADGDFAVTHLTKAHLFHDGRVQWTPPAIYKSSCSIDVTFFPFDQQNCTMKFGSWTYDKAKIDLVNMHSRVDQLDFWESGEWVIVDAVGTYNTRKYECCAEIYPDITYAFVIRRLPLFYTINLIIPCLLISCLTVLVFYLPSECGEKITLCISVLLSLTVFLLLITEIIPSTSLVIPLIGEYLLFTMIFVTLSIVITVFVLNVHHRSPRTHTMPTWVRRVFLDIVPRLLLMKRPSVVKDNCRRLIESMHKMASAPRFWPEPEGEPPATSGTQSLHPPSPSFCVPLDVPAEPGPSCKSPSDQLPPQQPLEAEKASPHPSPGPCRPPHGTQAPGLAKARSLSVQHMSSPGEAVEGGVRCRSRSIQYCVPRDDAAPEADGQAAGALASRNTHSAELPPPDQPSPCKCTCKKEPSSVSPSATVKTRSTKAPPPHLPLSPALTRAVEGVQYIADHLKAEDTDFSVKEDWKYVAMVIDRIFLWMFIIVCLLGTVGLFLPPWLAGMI
Outline: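 SH-EP1-hα4β2 membrane homogenates (30–50 µg protein) were incubated with 1 nM [3H]cytisine for 75 min at 4 °C in Tris binding saline, pH 7.0. Filtration on PEI-soaked GF/C filters, scintillation counting. Four experiments in triplicate.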

[3] = target: Nicotinic acetylcholine receptor alpha4/beta2/alpha5 (Homo sapiens, UniProt P17787+P30532+P43681); test: Antagonist activity at (alpha4beta2)2alpha5 nAChR (unknown origin) expressed in Xenopus oocytes assessed as inhibition of acetylcholine-induced current after 2 mins by two-electrode voltage clamp assay; assay type: cell-based, Oocyte
Sequence of Nicotinic acetylcholine receptor alpha4/beta2/alpha5 (P17787 whole entry): as the sequence (P17787 whole entry) above
Sequence of Nicotinic acetylcholine receptor alpha4/beta2/alpha5 (P43681 whole entry): as the sequence (P43681 whole entry) above
Sequence of Nicotinic acetylcholine receptor alpha4/beta2/alpha5 (P30532 whole entry): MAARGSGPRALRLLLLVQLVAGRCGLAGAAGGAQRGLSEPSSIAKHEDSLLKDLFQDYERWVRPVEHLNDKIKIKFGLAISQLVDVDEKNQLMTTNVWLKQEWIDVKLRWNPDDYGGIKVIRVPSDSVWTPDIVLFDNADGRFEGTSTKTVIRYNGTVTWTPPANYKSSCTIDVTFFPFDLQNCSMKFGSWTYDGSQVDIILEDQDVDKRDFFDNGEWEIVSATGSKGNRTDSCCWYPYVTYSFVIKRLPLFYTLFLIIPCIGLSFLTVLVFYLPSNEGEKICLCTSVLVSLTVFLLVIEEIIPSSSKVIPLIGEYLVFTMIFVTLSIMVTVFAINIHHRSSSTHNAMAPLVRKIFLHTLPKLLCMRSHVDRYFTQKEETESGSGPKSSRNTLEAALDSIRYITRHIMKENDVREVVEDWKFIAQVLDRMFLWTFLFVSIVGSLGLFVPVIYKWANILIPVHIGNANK

[4] = target: T2, Neuronal acetylcholine receptor; alpha4/beta2; test: Antagonist activity at (alpha4beta2)2alpha4 nAChR (unknown origin) expressed in Xenopus oocytes assessed as inhibition of acetylcholine-induced current after 2 mins by two-electrode voltage clamp assay; assay type: cell-based, Oocyte
[5] = target: T2, Neuronal acetylcholine receptor; alpha4/beta2; test: Antagonist activity at (alpha4beta2)2beta2 nAChR (unknown origin) expressed in Xenopus oocytes assessed as inhibition of acetylcholine-induced current after 2 mins by two-electrode voltage clamp assay; assay type: cell-based, Oocyte
[6] = target: T1, Neuronal acetylcholine receptor subunit alpha-7; test: Displacement of [125I]alpha-bungarotoxin from human alpha7 nAChR overexpressed in human SH-SY5Y cells at 1 mM after 120 mins by liquid scintillation spectrometric analysis; assay type: cell-based
Outline: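 Membranes from SH-SY5Y-hα7 cells (30–50 µg protein) were incubated with 1 nM [125I]α-BgTx in Tris binding saline, pH 7.0, for 120 min at 25 °C. […] GF/C filtration, top test concentration 1 mM. […] Four experiments, triplicate.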

| Compound | IC50 [1] [µM] | Ki [1] [µM] | inhibition [1] | IC50 [2] [µM] | Ki [2] [µM] | inhibition [2] | IC50 [3] [µM] | IC50 [4] [µM] | IC50 [5] [µM] | inhibition [6] |
| --- | --- | --- | --- | --- | --- | --- | --- | --- | --- | --- |
| CN1CCC[C@H]1COC(=O)c1ccc(Br)cc1 | 21.1 | 10.5 | Dose-dependent effect | 0.0784 | 0.0224 | Dose-dependent effect |  |  |  |  |
| CN1CCC[C@H]1COC(=O)c1ccc(Cl)cc1 | 8.9 | 4.5 | Dose-dependent effect | 0.0394 | 0.0112 | Dose-dependent effect | 6 | 95 | 3.6 |  |
| CN1CCC[C@H]1COC(=O)c1ccc(OCc2ccccc2)cc1 | 2.3 | 1.1 | Dose-dependent effect | 0.0042 | 0.0012 | Dose-dependent effect | 17.8 | 3.6 | 25.8 |  |
| CN1CCC[C@H]1COC(=O)c1ccc(Cl)nc1 | 58.5 | 29.3 | Dose-dependent effect | 0.528 | 0.151 | Dose-dependent effect |  |  |  |  |
| CN1CCC[C@H]1COC(=O)c1cccc([N+](=O)[O-])c1 | 464 | 232 |  | 1.61 | 0.46 |  |  |  |  |  |
| CN1CCC[C@H]1COC(=O)c1ccc(OCc2ccccc2)nc1 | 59.1 | 29.5 |  | 0.166 | 0.0455 |  |  |  |  |  |
| CN1CCC[C@H]1COC(=O)c1cccc(N)c1 |  |  | Dose-dependent effect | 0.0284 | 0.0081 | Dose-dependent effect | 480 | 1.02 | 4.3 | inactive |
| CN1CCC[C@H]1COC(=O)c1ccccc1 | 13.4 | 6.7 | Dose-dependent effect | 0.0819 | 0.0234 | Dose-dependent effect | 52.3 | 313 | 2.5 |  |
| CN1CCC[C@H]1COC(=O)c1cnc2ccccc2c1 | 97.3 | 48.7 | Dose-dependent effect | 0.759 | 0.217 | Dose-dependent effect |  |  |  |  |
